The source made the active and inactive calls. The rule behind the calls is not given here.
Legend:
Homo sapiens [1] = organism: Homo sapiens; experiment: Selectivity ratio of Ki for human CB1 receptor to Ki for human CB2 receptor
Method in brief: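 Membranes from cells transfected with hCB1 (8 μg/well; Tris 50 mM, MgCl2 5 mM, EDTA 2.5 mM, BSA 0.5 mg/mL, pH 7.4) or hCB2 (4 μg/well; EGTA 2.5 mM, BSA 1 mg/mL, pH 7.5); [3H]CP55940, 90 min at 30 °C. […] Nonspecific binding 10 μM WIN55212-2; GF/C filtration, scintillation; ≥3 experiments in triplicate.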

Cannabinoid receptor 2 [2] = target: T1, Cannabinoid receptor 2 (Homo sapiens, UniProt P34972); experiment: Displacement of [3H]-CP55940 from human CB2 receptor expressed in HEK293 cell membranes after 90 mins by liquid scintillation counting method
T1 sequence (P34972 whole entry): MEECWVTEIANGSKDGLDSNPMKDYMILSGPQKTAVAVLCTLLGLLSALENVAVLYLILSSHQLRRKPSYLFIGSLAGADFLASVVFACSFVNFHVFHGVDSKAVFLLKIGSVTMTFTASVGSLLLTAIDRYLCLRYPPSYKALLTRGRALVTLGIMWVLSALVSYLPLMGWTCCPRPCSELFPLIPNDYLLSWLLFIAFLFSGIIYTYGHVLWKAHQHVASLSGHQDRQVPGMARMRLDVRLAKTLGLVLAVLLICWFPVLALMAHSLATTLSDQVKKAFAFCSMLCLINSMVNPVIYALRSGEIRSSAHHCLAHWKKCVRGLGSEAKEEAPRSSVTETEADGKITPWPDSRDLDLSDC

Cannabinoid receptor 1 [3] = target: T2, Cannabinoid receptor 1 (Homo sapiens, UniProt P21554); experiment: Agonist activity at human CB1 receptor expressed in HEK293 cell membranes assessed as induction of [35S]-GTPgammaS binding after 60 mins by liquid scintillation spectrometric method; assay type: functional
T2 sequence (P21554 whole entry): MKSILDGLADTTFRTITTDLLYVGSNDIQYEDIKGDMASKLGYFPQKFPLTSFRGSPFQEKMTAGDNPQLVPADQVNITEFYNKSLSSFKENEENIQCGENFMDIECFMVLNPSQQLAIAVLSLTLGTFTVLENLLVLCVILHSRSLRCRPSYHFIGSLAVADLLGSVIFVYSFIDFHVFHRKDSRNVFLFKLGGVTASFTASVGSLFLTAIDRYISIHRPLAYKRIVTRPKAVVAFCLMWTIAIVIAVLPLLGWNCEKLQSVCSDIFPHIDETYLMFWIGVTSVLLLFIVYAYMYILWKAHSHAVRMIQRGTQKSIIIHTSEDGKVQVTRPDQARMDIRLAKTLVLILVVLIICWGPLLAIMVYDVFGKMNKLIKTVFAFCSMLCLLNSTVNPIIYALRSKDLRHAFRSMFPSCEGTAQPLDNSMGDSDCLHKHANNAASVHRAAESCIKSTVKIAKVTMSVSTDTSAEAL

Cannabinoid receptor 1 [4] = target: T2, Cannabinoid receptor 1; experiment: biochemical; assay type: cell-based, HEK293
Homo sapiens [5] = organism: Homo sapiens; experiment: Selectivity ratio of Ki for human CB2 receptor to Ki for human CB1 receptor
[6] = Binding affinity to PDEA modified AGP (unknown origin) at 40 uM by surface plasmon resonance method; assay type: ADME; conditions: human, isolated protein
Cannabinoid receptor 2 [7] = target: T1, Cannabinoid receptor 2; experiment: Agonist activity at human CB2 receptor expressed in HEK293 cell membranes assessed as induction of [35S]-GTPgammaS binding after 60 mins by liquid scintillation spectrometric method; assay type: functional
Cannabinoid receptor 2 [8] = target: T1, Cannabinoid receptor 2; experiment: Partial agonist activity at human CB2 receptor expressed in HEK293 cell membranes assessed as inhibition of forskolin-stimulated cAMP accumulation at 1 uM after 60 mins by HTRF assay; assay type: functional, cell-based
Method in brief: (§1)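 HEK293 cells stably expressing hCB2, 5.000 cells/well, forskolin-stimulated; Lance-Ultra TR-FRET cAMP kit, 60 min room temperature with HTRF reagents; 665/620 nm ratio converted to cAMP via standard curve; forskolin level set to 100%.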

Cannabinoid receptor 2 [9] = target: T1, Cannabinoid receptor 2; experiment: Partial agonist activity at human CB2 receptor expressed in HEK293 cell membranes assessed as inhibition of forskolin-stimulated cAMP accumulation at 200 nM after 60 mins by HTRF assay; assay type: functional, cell-based; method in brief: as §1
Cannabinoid receptor 2 [10] = target: T1, Cannabinoid receptor 2; experiment: Agonist activity at human CB2 receptor expressed in HEK293 cell membranes assessed as inhibition of forskolin-stimulated cAMP accumulation at 200 nM after 60 mins by HTRF assay; assay type: functional, cell-based; method in brief: as §1
Cannabinoid receptor 2 [11] = target: T1, Cannabinoid receptor 2; experiment: Agonist activity at human CB2 receptor expressed in HEK293 cell membranes assessed as inhibition of forskolin-stimulated cAMP accumulation after 60 mins by HTRF assay; assay type: functional, cell-based
Cannabinoid receptor 2 [12] = target: T1, Cannabinoid receptor 2; experiment: Agonist activity at human CB2 receptor expressed in HEK293 cell membranes assessed as inhibition of forskolin-stimulated cAMP accumulation at 1 uM after 60 mins by HTRF assay; assay type: functional, cell-based; method in brief: as §1

Row | Structure (SMILES) | Ratio Ki (Homo sapiens [1]) | Ki (Cannabinoid receptor 2 [2]) | Ki (Cannabinoid receptor 1 [4]) | other results
1 | CCCCCCC(C)(C)c1cc(O)c2c(c1)OC(C)(C)c1cn(CCO)nc1-2 | 1.4 | 0.0396 µM | 0.0544 µM | EC50 (Cannabinoid receptor 1 [3]): 0.299 µM
2 | CCCCCCC(C)(C)c1cc(OCCCO)c2c(c1)OC(C)(C)c1cnn(CC)c1-2 | 3.6 | 0.44 µM | 1.61 µM | –
3 | CCCCCCC(C)(C)c1cc(O)c2c(c1)OC(C)(C)c1cnn(-c3cc(F)cc(F)c3)c1-2 | – | > 40 µM | > 40 µM | –
4 | CCCCCCC(C)(C)c1cc(O)c2c(c1)OC(C)(C)c1cnn(CCO)c1-2 | – | 0.366 µM | 0.0191 µM | Ratio Ki (Homo sapiens [5]): 19.1
5 | CCCCC/C=C\C/C=C\C/C=C\C/C=C\CCCC(=O)OC(CO)CO [2-ARACHIDONOYLGLYCEROL] | – | – | – | PB [6]: Active
6 | CCCCCCC(C)(C)c1cc(O)c2c(c1)OC(C)(C)c1cn(CC)nc1-2 | – | – | – | Ratio Ki (Homo sapiens [5]): > 2000; Ki (Cannabinoid receptor 1 [4]; hek293): 0.0186 µM
7 | CCCCCCC(C)(C)c1cc(O)c2c(c1)OC(C)(C)c1cnn(-c3ccc(Cl)cc3Cl)c1-2 | – | – | – | Ratio Ki (Homo sapiens [5]): > 7500; Ki (Cannabinoid receptor 1 [4]; hek293): 0.0052 µM
8 | CCCCCCC(C)(C)c1cc(OCCCBr)c2c(c1)OC(C)(C)c1cn(CC)nc1-2 | 7.5 | 0.0871 µM | 0.657 µM | –
9 | CCCCCCC(C)(C)c1cc(OC)c([C@H]2C=C(CO)[C@@H]3C[C@H]2C3(C)C)c(OC)c1 | – | – | – | Emax (Cannabinoid receptor 2 [7]): 91%
10 | CCCCCCC(C)(C)c1cc(OCC)c2c(c1)OC(C)(C)c1cnn(-c3ccc(Cl)c(Cl)c3)c1-2 | > 11.3 | 3.54 µM | > 40 µM | –
11 | CCCCCCC(C)(C)c1cc(OCCCBr)c2c(c1)OC(C)(C)c1cn(C)nc1-2 | 19.1 | 0.0773 µM | 1.48 µM | PB [6]: Active; inhibition (Cannabinoid receptor 2 [8]): Active; inhibition (Cannabinoid receptor 2 [9]): Active
12 | CCCCCCC(C)(C)c1cc(OCc2ccccc2)c2c(c1)OC(C)(C)c1cn(C)nc1-2 | 3.3 | 0.209 µM | 0.702 µM | –
13 | CCCCCCC(C)(C)c1cc(OC)c2c(c1)OC(C)(C)c1cnn(-c3ccc(Cl)c(Cl)c3)c1-2 | – | 2.26 µM | 2.32 µM | –
14 | CCCCCCC(C)(C)c1cc(OC)c2c(c1)OC(C)(C)c1cnn(-c3ccc(Cl)cc3Cl)c1-2 | – | 1.49 µM | 1.69 µM | –
15 | CCCCCCC(C)(C)c1cc(O)c2c(c1)OC(C)(C)c1cnn(-c3ccc(Cl)c(Cl)c3)c1-2 | 1.9 | – | – | Ki (Cannabinoid receptor 2 [2]; hek293): 0.27 µM; Ki (Cannabinoid receptor 1 [4]; hek293): 0.514 µM
16 | CCCCCCC(C)(C)c1cc(O)c2c(c1)OC(C)(C)c1cnn(CC)c1-2 | – | – | – | Ratio Ki (Homo sapiens [5]): > 8000; Ki (Cannabinoid receptor 1 [4]; hek293): 0.0045 µM
17 | CCCCCCC(C)(C)c1cc(OCc2ccccc2)c2c(c1)OC(C)(C)c1cn(CC)nc1-2 | 3.1 | 0.212 µM | 0.671 µM | –
18 | CCCCCCC(C)(C)c1cc(OCc2ccccc2)c2c(c1)OC(C)(C)c1cnn(-c3ccc(Cl)c(Cl)c3)c1-2 | > 10.7 | 3.74 µM | > 40 µM | –
19 | CCCCCCC(C)(C)c1cc(OCCCO)c2c(c1)OC(C)(C)c1cn[nH]c1-2 | 17.3 | 0.026 µM | 0.45 µM | PB [6]: Active; inhibition (Cannabinoid receptor 2 [8]): Active; inhibition (Cannabinoid receptor 2 [9]): Active
20 | CCCCCCC(C)(C)c1cc(OC)c2c(c1)OC(C)(C)c1cn[nH]c1-2 | 3.1 | 0.0871 µM | 0.272 µM | PB [6]: Active

Row | Structure (SMILES) | Ratio Ki (Homo sapiens [1]) | Ki (Cannabinoid receptor 2 [2]) | Ki (Cannabinoid receptor 1 [4]) | other results
21 | CCCCCCC(C)(C)c1cc(OCCCO)c2c(c1)OC(C)(C)c1cn(C)nc1-2 | > 110 | 0.364 µM | > 40 µM | –
22 | CCCCCCC(C)(C)c1cc(OCCO)c2c(c1)OC(C)(C)c1cn(CC)nc1-2 | 31 | 0.211 µM | 6.51 µM | PB [6]: Active
23 | CCCCC/C=C\C/C=C\C/C=C\C/C=C\CCCC(=O)NCCO [ANANDAMIDE] | – | – | – | PB [6]: Active
24 | CCCCCCC(C)(C)c1cc(O)c2c(c1)OC(C)(C)c1cn(CO)nc1-2 | 3.7 | 0.0594 µM | 0.218 µM | –
25 | CCCCCCC(C)(C)c1cc2c(c3c1CCCO3)-c1c(cnn1CC)C(C)(C)O2 | > 17.7 | 0.564 µM | > 10 µM | PB [6]: Active
26 | CCCCCCC(C)(C)c1cc(OCCCO)c2c(c1)OC(C)(C)c1cnn(-c3ccc(Cl)c(Cl)c3)c1-2 | – | > 40 µM | > 40 µM | –
27 | CCCCCCC(C)(C)c1cc(O)c2c(c1)OC(C)(C)c1cnn(-c3cccc(OC)c3)c1-2 | 11.5 | 0.562 µM | 6.44 µM | –
28 | CCCCCCC(C)(C)c1cc2c(c3c1CCCO3)-c1nn(CC)cc1C(C)(C)O2 | > 330 | 0.122 µM | > 40 µM | inhibition (Cannabinoid receptor 2 [10]): Active; Emax (Cannabinoid receptor 2 [11]): 98%; IC50 (Cannabinoid receptor 2 [11]): 0.0255 µM; inhibition (Cannabinoid receptor 2 [12]): Active
29 | CCCCCCC(C)(C)c1cc(O)c2c(c1)OC(C)(C)c1cn(C)nc1-2 | – | – | – | Ratio Ki (Homo sapiens [5]): > 2500; Ki (Cannabinoid receptor 1 [4]; hek293): 0.0142 µM
30 | CCCCCCC(C)(C)c1cc(OCCO)c2c(c1)OC(C)(C)c1cn[nH]c1-2 | 18 | 0.0036 µM | 0.0648 µM | inhibition (Cannabinoid receptor 2 [10]): Active; Emax (Cannabinoid receptor 2 [11]): 95%; IC50 (Cannabinoid receptor 2 [11]): 0.0216 µM; inhibition (Cannabinoid receptor 2 [12]): Active; Emax (Cannabinoid receptor 2 [7]): 110%
31 | CCCCCCC(C)(C)c1cc(O)c2c(c1)OC(C)(C)c1cn[nH]c1-2 | – | – | – | Ratio Ki (Homo sapiens [5]): > 1400; Ki (Cannabinoid receptor 1 [4]; hek293): 0.0285 µM
32 | CCCCCCC(C)(C)c1cc(OCCCO)c2c(c1)OC(C)(C)c1cnoc1-2 | 5.1 | 0.0655 µM | 0.333 µM | inhibition (Cannabinoid receptor 2 [10]): Active; Emax (Cannabinoid receptor 2 [11]): 91%; IC50 (Cannabinoid receptor 2 [11]): 0.014 µM; inhibition (Cannabinoid receptor 2 [12]): Active; Emax (Cannabinoid receptor 2 [7]): 96%
33 | CCCCCCC(C)(C)c1cc(OC)c2c(c1)OC(C)(C)c1cn(CC)nc1-2 | 31.8 | 0.0926 µM | 2.93 µM | PB [6]: Active; inhibition (Cannabinoid receptor 2 [8]): Active; inhibition (Cannabinoid receptor 2 [9]): Active
34 | CCCCCCC(C)(C)c1cc(OCCCO)c2c(c1)OC(C)(C)c1cnn(-c3ccc(Cl)cc3Cl)c1-2 | – | > 40 µM | > 40 µM | –
35 | C=C(C)[C@@H]1CCC(C)=C[C@H]1c1c(O)cc(CCCCC)cc1O [CANNABIDIOL] | – | – | – | PB [6]: Active
36 | CCCCCCC(C)(C)c1cc(OC)c2c(c1)OC(C)(C)c1cnn(CC)c1-2 | 31.6 | 0.159 µM | 5.04 µM | inhibition (Cannabinoid receptor 2 [8]): Active; inhibition (Cannabinoid receptor 2 [9]): Active
37 | CCCC(C)(C)c1ccc2c(c1)OC(C)(C)[C@@H]1CC=C(C)C[C@@H]21 | – | – | – | Emax (Cannabinoid receptor 2 [11]): 98%; IC50 (Cannabinoid receptor 2 [11]): 0.0818 µM
38 | CCCCCCC(C)(C)c1cc(OCc2ccccc2)c2c(c1)OC(C)(C)c1cnn(CC)c1-2 | 2 | 0.296 µM | 0.614 µM | –
39 | CCCCCCC(C)(C)c1cc(OCc2ccccc2)c2c(c1)OC(C)(C)c1cnn(-c3ccc(Cl)cc3Cl)c1-2 | – | > 40 µM | > 40 µM | –
40 | CCCCCCC(C)(C)c1cc(O)c2c(c1)OC(C)(C)c1cnn(C3CCCCC3)c1-2 | 21.5 | 0.0537 µM | 1.14 µM | PB [6]: Active

Reference: ChEMBL document CHEMBL4425113, “Chromenopyrazole, a Versatile Cannabinoid Scaffold with in Vivo Activity in a Model of Multiple Sclerosis” (J Med Chem, 2016)
